Assay outcomes from PubChem.
MEKK3 PB1 HTS: MEKK3-MEK5 PB1 interaction, increase or decrease | Q99759 | bead-based flow cytometry, Alexa488-MEK5 binding to MEKK3; actives lie on both sides; 0 = blocked by unlabeled MEK5, 100 = vehicle | binding response (% of control), % at 10 µM | 290,000 compounds, 1.4% hits | AID 1529;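 active = binding response more than 3 SD above or below the average of its plate-row segment, actives on both sides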;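 also: Alexa488 bead fluorescence after subtracting the streptavidin-only scavenger bead signal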
Dynein cargo inh: dynein cargo transport inhibition. 3617.4 mouse cells, GR-EGFP nuclear translocation imaging; test concentration mostly 20 µM; stimulated with dexamethasone, 1 µM; hits give low values. z-score, hits read low. 220,000 compounds, 0.47% hits. AID 1381;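 active = plate z-score of nuclear minus cytoplasmic receptor signal below a set negative limit, without overly bright fluorescence or cell loss, cut at about -3.5 in these data, passing the limit was not always enough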;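 also: z-score of nuclear minus cytoplasmic ring GR-EGFP intensity difference per well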
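Buffer or medium: tetracycline-free induction medium containing charcoal-stripped FBS / Reagent: dexamethasone agonist, 1.0 µM final, for 30 min / Technique: automated 10x imaging of fixed Hoechst-stained cells / Times: induction 48 h, compound 1 h, agonist 30 min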
MEKK2wt PB1 HTS: raises or lowers MEK5 binding to wildtype human MEKK2 PB1 domain | Q9Y2U5 | bead flow cytometry, Alexa488-MEK5 binding to MEKK2 WT; actives lie on both sides | binding response (% of control), % at 10 µM | 290,000 compounds, 1.1% hits | AID 1531; in the data active = binding response below about 67% or above about 130%
ATG4B inh: blocks human ATG4B protease cleavage of LC3 substrate | Q9Y4P1 | ATG4B cleavage of LC3-PLA2, NBD-HPC fluorescence, 1 h | inhibition, % at 8.33 µM | 340,000 compounds, 0.51% hits; in the data active = inhibition above about 40%
Target sequence (Q9Y4P1 whole entry, looked up): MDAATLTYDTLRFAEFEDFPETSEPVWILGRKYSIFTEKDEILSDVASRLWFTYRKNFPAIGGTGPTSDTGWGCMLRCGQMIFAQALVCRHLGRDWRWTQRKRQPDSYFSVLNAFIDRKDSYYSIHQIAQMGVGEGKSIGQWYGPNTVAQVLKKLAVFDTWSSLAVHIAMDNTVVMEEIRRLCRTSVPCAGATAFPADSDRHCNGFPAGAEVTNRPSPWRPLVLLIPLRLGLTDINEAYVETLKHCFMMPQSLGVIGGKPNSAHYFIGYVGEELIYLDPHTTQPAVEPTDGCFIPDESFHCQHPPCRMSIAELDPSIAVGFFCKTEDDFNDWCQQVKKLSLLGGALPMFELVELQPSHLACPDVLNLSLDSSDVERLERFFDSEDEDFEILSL
MEKK2 mut-MEK5: signal of MEK5 binding to mutant human MEKK2 PB1 domain | bead flow cytometry, Alexa488-MEK5 binding to MEKK2 mutant | percent response, % at 10 µM | 290,000 compounds, 0.35% hits | AID 1530; in the data active = percent response above about 24%, passing the limit was not always enough
Beta2AR agonist: human beta-2 adrenergic receptor agonism by FAP; 340,000 compounds, 0.43% hits; Am2.2-beta2AR cells, FAP receptor internalization, flow cytometry; P07550; response, % (concentration not given with the values); AID 504454;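 active = response above a set limit, near 3 SD of response in nonfluorescent compounds, cut at about 42% in these data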
Target sequence (P07550 whole entry, looked up): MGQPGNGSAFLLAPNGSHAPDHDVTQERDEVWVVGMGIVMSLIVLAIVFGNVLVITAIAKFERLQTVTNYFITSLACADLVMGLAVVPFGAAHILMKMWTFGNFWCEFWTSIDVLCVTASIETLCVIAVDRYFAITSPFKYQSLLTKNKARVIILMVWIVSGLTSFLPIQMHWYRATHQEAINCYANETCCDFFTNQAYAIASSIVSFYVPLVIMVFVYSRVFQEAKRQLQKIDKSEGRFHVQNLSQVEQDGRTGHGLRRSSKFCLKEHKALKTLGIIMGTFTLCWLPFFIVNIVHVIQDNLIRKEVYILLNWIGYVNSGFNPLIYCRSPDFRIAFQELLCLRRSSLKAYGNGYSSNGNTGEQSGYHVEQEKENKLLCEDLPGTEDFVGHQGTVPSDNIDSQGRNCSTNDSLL
MEKK2wt confirm: raises or lowers MEK5 binding to wildtype human MEKK2, retest. shares compounds with MEKK3 PB1 HTS. 5,900 compounds, 2.4% hits. binding response (% of control), % at 10 µM. bead flow cytometry, Alexa488-MEK5 binding to MEKK2 WT; actives lie on both sides; in the data active = binding response below about 16% or above about 210%; inactive = in between
MEKK2mut confirm: signal of MEK5 binding to mutant human MEKK2, retest. percent response, % at 10 µM. bead flow cytometry, Alexa488-MEK5 binding to MEKK2 mutant. 5,900 compounds, 2% hits. shares compounds with MEKK3 PB1 HTS; in the data active = percent response mostly above about 71%, no sharp cut-off; inactive = mostly below about 38%;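 also: higher means compound restores mutant binding toward wildtype level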
MEKK3-MEK5 inh: MEKK3-MEK5 PB1 inhibition, single concentration confirmation. shares compounds with MEKK3 PB1 HTS. bead flow cytometry, Alexa488-MEK5 binding to MEKK3; hits give low values. binding response (% of control), % at 10 µM. 5,900 compounds, 1.8% hits. AID 1894;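 active = binding response below 72% of control, or above a set upper limit, though filed actives all read lower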;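 also: lower values mean stronger disruption of MEK5 binding to MEKK3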
Each line names hits and unclear results; the compound was inactive in the other large screens (follow-up assays come after a bar, where shown); [ ] = remark or other dose. Most compounds without a hit are left out; they make up all but 2.9% or so of the library.

O=C(Nc1ccc(Br)c(C(F)(F)F)c1)c1ccccc1	none
Cc1ccc(-n2nc(CN3CCOCC3)c(-c3ccccc3)c2N)cc1Cl	none
O=C(CCS(=O)(=O)Cc1ccc(Cl)cc1)NCCCN1CCOCC1	none
CCCN1CCN(CCCNC(=O)c2cc3c(s2)-c2ccccc2OC3)CC1	none (no result: Dynein cargo inh)
O=C1c2ccccc2NC2(CCCCC2)N1N=C1CCCCC1	MEKK3 PB1 HTS 75[inhibitor] | MEKK2wt confirm inactive | MEKK2mut confirm inactive | MEKK3-MEK5 inh inactive
NC(=O)COC(=O)c1ccccc1OCc1ccccc1Cl	MEKK2wt PB1 HTS 640, MEKK2 mut-MEK5 457 | MEKK2wt confirm inactive | MEKK2mut confirm inactive | MEKK3-MEK5 inh inactive
CCn1cc(Br)c(C(=O)Nc2ccc(Cl)c(Cl)c2)n1	none
Cc1ccccc1NC(=O)c1c(C)nc(SCC(=O)OCc2ccccc2)c(C#N)c1-c1ccc(F)cc1	MEKK3 PB1 HTS 144 | MEKK2wt confirm inactive | MEKK2mut confirm inactive | MEKK3-MEK5 inh inactive
COc1cc(OC)c(OC)cc1/C=N/Nc1nc2ccccc2[nH]1	none
Nc1ccc(C23CC4CC(CC(CO)(C4)C2)C3)cc1	none
O=C(NCCCN1CCOCC1)c1cc2c([nH]c3ccccc32)c(-c2cccc(Br)c2)n1	MEKK2wt PB1 HTS 161.0, MEKK2 mut-MEK5 31.0 (no result: Dynein cargo inh) | MEKK2wt confirm inactive | MEKK2mut confirm inactive | MEKK3-MEK5 inh inactive
CS(=O)(=O)c1ccc(C(=O)NNC(=O)c2ccccc2-n2cccc2)cc1	none (no result: MEKK3 PB1 HTS, Dynein cargo inh, MEKK2wt PB1 HTS, MEKK2 mut-MEK5)
CCOc1ccc(N2C(=O)CSC2=S)cc1	none (no result: Dynein cargo inh)
O=C(Nc1cccc(C(F)(F)F)c1)C1CCN(S(=O)(=O)c2ccc(N3CCCC3=O)cc2)CC1	none (no result: Dynein cargo inh)
Cc1cccc(N2C(=O)C(Oc3ccc(Cl)cc3Cl)C2C(=O)O)c1C (stereo unspecified)	MEKK3 PB1 HTS 139.0 | MEKK2wt confirm inactive | MEKK2mut confirm inactive | MEKK3-MEK5 inh inactive
COc1ccc(-n2c(SCC(=O)N3CCc4ccccc43)nnc2-c2c[nH]c3ccccc23)cc1	none
COc1ccc2[nH]c3c(c2c1)CCN1C(=O)C(CC(=O)NCc2ccco2)C[C@H](C(=O)N2CCOCC2)[C@@]31C (stereo partly specified)	none (no result: MEKK3 PB1 HTS, Dynein cargo inh, MEKK2wt PB1 HTS, ATG4B inh, MEKK2 mut-MEK5)
COc1ccc(-c2ccc(SCC(=O)N3CC(=O)Nc4ccccc43)nn2)cc1	none (no result: Dynein cargo inh)
Cc1ccc(/C=C\c2nccc3c2[nH]c2ccccc23)cc1	MEKK2wt PB1 HTS 174 | MEKK2wt confirm inactive | MEKK2mut confirm inactive | MEKK3-MEK5 inh inactive
COC(=O)c1ccc(OC(=O)CS(=O)c2ccccc2[N+](=O)[O-])cc1 (stereo unspecified)	none
NC(=O)c1ccccc1NC(=O)CCn1c(=S)oc2ccccc21	none (no result: Dynein cargo inh)
CCN(CC)c1ccc(C=Nc2ccccc2C)c(O)c1	MEKK3 PB1 HTS 140 | MEKK2wt confirm inactive | MEKK2mut confirm inactive | MEKK3-MEK5 inh inactive
CCCCC(CCC(=O)Nc1ccc(C(=O)OC)cc1)C(=O)O (stereo unspecified)	MEKK3 PB1 HTS 123 | MEKK2wt confirm inactive | MEKK2mut confirm inactive | MEKK3-MEK5 inh inactive
CCOC(=O)CN1C(=O)/C(=C2\SC(=S)N(NC(=O)c3cccnc3)C2=O)c2ccccc21	none (no result: Dynein cargo inh)
Cc1ccc(-n2c(SCC(=O)N3CCCC3)nc3c(c2=O)SCC3)cc1	none (no result: MEKK3 PB1 HTS, MEKK2wt PB1 HTS, ATG4B inh, MEKK2 mut-MEK5, Beta2AR agonist)
CCN(CC)S(=O)(=O)c1ccc(N2CCOCC2)c(NS(=O)(=O)c2cc(C(C)(C)C)ccc2C)c1	none
COc1cc(NC(=O)CN(C)Cc2ccc(OC(F)F)cc2)c(C)cc1[N+](=O)[O-]	none
CCCCCc1cc(O)c2c(C)cc(=O)oc2c1	none
CCCCOc1ccc(S(=O)(=O)Nc2cccnc2)cc1	MEKK3 PB1 HTS 1.0[inhibitor], MEKK2wt PB1 HTS -8.0[inhibitor] | MEKK2wt confirm inactive | MEKK2mut confirm inactive | MEKK3-MEK5 inh inactive
CCn1c(SCC(=O)O)nc2sc3c(c2c1=O)CCC3	MEKK3 PB1 HTS 1.0[inhibitor], MEKK2wt PB1 HTS -1.0[inhibitor] | MEKK2wt confirm inactive | MEKK2mut confirm inactive | MEKK3-MEK5 inh inactive
COc1ccc2nc(SCC(N)=O)cc(C)c2c1	none
O=C(CN1C(=O)c2ccccc2C1=O)NCC(=O)Nc1ccccc1	none (no result: MEKK3 PB1 HTS, Dynein cargo inh, MEKK2wt PB1 HTS, MEKK2 mut-MEK5)
COc1ccc(S(=O)(=O)N2CCCCCC2)cc1NC(=O)Cc1cc(OC)c(OC)c(OC)c1	none
COc1cc2ncnc(NCc3ccccc3)c2cc1OC	none
COc1ccc(C(CCN)c2ccc3c(c2)OCO3)cc1 (stereo unspecified)	MEKK2 mut-MEK5 28.0 (no result: Dynein cargo inh) | MEKK2wt confirm inactive | MEKK2mut confirm inactive | MEKK3-MEK5 inh inactive
CCOC(=O)C1=C(CC)OC(N)=C(C#N)C1c1cccs1 (stereo unspecified)	MEKK3 PB1 HTS 74[inhibitor] | MEKK2wt confirm inactive | MEKK2mut confirm inactive | MEKK3-MEK5 inh inactive
CN1CCN(C(=O)C23CCC(C)(C(=O)C2Br)C3(C)C)CC1 (stereo unspecified)	MEKK3 PB1 HTS 135 | MEKK2wt confirm inactive | MEKK2mut confirm inactive | MEKK3-MEK5 inh inactive
COc1ccccc1CNC(=O)c1cn(C)c2ccc(S(=O)(=O)N3CCCCC3)cc2c1=O	MEKK2 mut-MEK5 192 (no result: ATG4B inh, Beta2AR agonist) | MEKK2wt confirm inactive | MEKK2mut confirm inactive | MEKK3-MEK5 inh inactive
NC(=O)COC(=O)c1ccccc1OCc1ccccc1	none
Cc1ccc(/C=C/c2nc3ccccc3c(=O)[nH]2)cc1	none
COc1ccc(F)cc1S(=O)(=O)NCc1ccccc1	MEKK3 PB1 HTS 72.0[inhibitor] | MEKK2wt confirm inactive | MEKK2mut confirm inactive | MEKK3-MEK5 inh inactive
O=C(CCl)Nc1cc(S(=O)(=O)N2CCCCCC2)ccc1Cl	MEKK3 PB1 HTS 130 | MEKK2wt confirm inactive | MEKK2mut confirm inactive | MEKK3-MEK5 inh inactive
CCCCOc1ccc(CSCCN)cc1Cl	MEKK3 PB1 HTS 128, MEKK2wt PB1 HTS 169 | MEKK2wt confirm inactive | MEKK2mut confirm inactive | MEKK3-MEK5 inh inactive
CC1(C)CC[C@]2(C(=O)O)CC[C@]3(C)C(=CC[C@@H]4[C@@]5(C)CC[C@H](O)C(C)(C)[C@@H]5CC[C@]43C)[C@@H]2C1	MEKK2wt PB1 HTS 150 | MEKK2wt confirm inactive | MEKK2mut confirm inactive | MEKK3-MEK5 inh inactive
COc1cc(NC(=O)C2CCCN(c3ncccn3)C2)cc(OC)c1 (stereo unspecified)	MEKK3 PB1 HTS 63[inhibitor] | MEKK2wt confirm inactive | MEKK2mut confirm inactive | MEKK3-MEK5 inh inactive
CCN1CCN(CCNC(=O)c2ccc(/C=C3/Sc4ccccc4N(Cc4ccccc4C)C3=O)cc2)CC1	MEKK2wt PB1 HTS 203, MEKK2 mut-MEK5 54 | MEKK2wt confirm inactive | MEKK2mut confirm inactive | MEKK3-MEK5 inh inactive
